In PubChem BioAssay AID463177 (The Scripps Research Institute Molecular Screening Center, 2010):
The source made the active and inactive calls.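 Rule for the calls: active = apoptotic subG1 cells at or above 20% at some dose above 100 nM; inactive = subG1 cells below 20% at every dose.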

Test: apoptosis induction in parental HeLa cells, late-stage follow-up, counter-screen for Wee1 degradation inhibitor project, cell-based, FACS (AID 463177)
Conditions: PI FACS subG1 fraction, 20 h; G1 fraction: G1 phase cells, at 5 µM; G2 fraction: G2 phase cells, at 5 µM; S fraction: S phase cells, at 5 µM; subG1 cells, higher = apoptosis: at 5 µM (top of the series)
Outline: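 Assay system: parental HeLa cells. Compound: 7-point dose series, nominal top concentration 5 µM. Schedule: 20 h compound treatment. Measured by: propidium iodide flow cytometry, DNA content. Measure: Cell-cycle phase fractions (%), subG1 marking apoptosis. Controls: DMSO vehicle reference.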

Compound | G1 fraction [%] | G2 fraction [%] | S fraction [%] | subG1 cells, higher = apoptosis
c1ccc2[nH]c(CNc3nc(N4CCOCC4)nc4c3ncn4-c3ccsc3)nc2c1 | 24.9 | 4.14 | 22.5 | 47.6% (active)
O=[N+]([O-])c1cccc2[nH]c(CNc3nc(N4CCOCC4)nc4c3ncn4-c3ccsc3)nc12 | 41.5 | 9.18 | 22.8 | 26.3% (active)
